CHO-K1 Ca antag = counter-screen for M1 antagonists: effect in parental CHO-K1 cells; ATP-induced calcium, Fluo-8 fluorescence; inhibition, % at 3 µM; actives 0.6% (n = 360,000);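 active = inhibition above a per-plate cutoff, the plate's mean sample inhibition plus 3 SD, cut at about 24% in these data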
OX1R antag-1 = antagonists of human orexin 1 receptor (OX1R); AID 485270, 2010; actives 1.8% (n = 330,000); Orexin/Hypocretin receptor type 1 (Homo sapiens), O43613; inhibition, % at 6.6 µM; OX1R-expressing cells, FRET antagonist read-out; in the data active = inhibition mostly above about 38%, no sharp cut-off; inactive = mostly below about 40%
Target sequence (O43613 whole entry, looked up): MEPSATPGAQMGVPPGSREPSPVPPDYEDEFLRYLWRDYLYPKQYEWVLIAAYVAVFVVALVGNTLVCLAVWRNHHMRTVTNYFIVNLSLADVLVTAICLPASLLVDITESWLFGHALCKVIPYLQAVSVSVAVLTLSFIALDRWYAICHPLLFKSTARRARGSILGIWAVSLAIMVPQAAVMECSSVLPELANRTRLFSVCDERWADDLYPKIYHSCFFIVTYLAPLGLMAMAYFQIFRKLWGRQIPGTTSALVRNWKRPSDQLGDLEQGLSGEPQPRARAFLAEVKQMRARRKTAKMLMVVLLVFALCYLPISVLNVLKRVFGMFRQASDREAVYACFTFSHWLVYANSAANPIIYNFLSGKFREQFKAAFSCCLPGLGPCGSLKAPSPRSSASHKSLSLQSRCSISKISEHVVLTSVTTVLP
CHO parental Ca = ATP-evoked calcium signal inhibitors, parental CHO, primary screen, counter-screen for OX1R antagonist project, cell-based, fluorescence, Fluo-8 calcium dye | parental CHO-K1, ATP-induced calcium, Fluo-8 fluorescence | inhibition, % at 5.6 µM | actives 0.63% (n = 330,000) | AID 463079, 2010;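 active = inhibition above that plate's mean sample inhibition plus 3 SD, cut at about 26% in these data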
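Material – parental CHO cells · Reagent – ATP stimulus · Compound – single nominal dose of 5.6 µM per compound · Detection – Fluo-8 fluorescence · Read-out basis – percent inhibition of calcium signal · Controls – ATP-challenged DMSO wells low, unchallenged DMSO wells high · Repeats – no replicates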
CHO-K1 Ca ag = counter-screen for M1 agonists: effect in parental CHO-K1 cells | Fluo-8 calcium fluorescence; scaled to maximal ATP response, vehicle zero | activation, % at 3 µM | actives 0.48% (n = 360,000) | AID 602248, 2012; in the data active = activation above about 15%;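 note: untransfected CHO-K1 host cells lacking M1 receptor as counterscreen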
M1 PAM parental = nonselective calcium activators in parental CHO-K1 cells, primary screen, counter-screen for M1 PAM project, cell-based, Fluo-8 calcium fluorescence, full deck, 1536-well. ATP EC20; 0% at ATP EC20, 100% at ATP max. activation, % at 3 µM. actives 0.02% (n = 360,000). AID 602247, 2012;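 active = activation above the run cutoff, the mean activation of all test compounds plus 3 SD, cut at about 40% in these data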;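 note: peak over basal fluorescence ratio in a 140 s read after ATP addition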
OX1R antag-2 = OX1R (HCRTR1) antagonists, primary screen, fluorescence, CHO/OX1R cells, Fluo-8 calcium, orexin A. inhibition, % at 5 µM. Orexin/Hypocretin receptor type 1 (Homo sapiens), O43613. Fluo-8 calcium fluorescence. actives 0.43% (n = 330,000). AID 434989, 2010;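 active = inhibition above its plate's threshold, mean inhibition of all tested compounds on the plate plus 3 SD, cut at about 37% in these data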
Of the large screens only hits and unclear results are named; the others gave an inactive call. The list is not random: actives were taken first. Their share in the collection is about 2.9%.

Cc1ccc2ncc(S(=O)(=O)c3ccccc3)c(N3CCCCC3C)c2c1 (centres undefined)	CHO parental Ca 44
CC(O/N=C/c1ccccc1OC(F)F)C(=O)Nc1cccc(S(=O)(=O)N2CCOCC2)c1 (centres undefined)	none
CCOc1ccc(S(=O)(=O)N2CCCC(C(=O)N3CCOCC3)C2)cc1C (centres undefined)	none
COc1ccc2noc3c2c1C(=O)c1ccccc1-3	CHO-K1 Ca antag 26.3, OX1R antag-1 100.1, CHO parental Ca 51.1, CHO-K1 Ca ag 21.8, OX1R antag-2 50.9
CCc1ccc(NC(=O)C(C)OC(=O)/C=C/c2ccc(O)c(OC)c2)cc1 (centres undefined)	CHO-K1 Ca ag 25.2
Cc1cc(N2CCCC2)ccc1/C=C1\NC(=S)N(C)C1=O	CHO parental Ca 41, CHO-K1 Ca ag 17, OX1R antag-2 48
NC(=O)c1ccc(NC(=O)c2ccc3c(c2)CCN3S(=O)(=O)c2ccccc2)cc1	CHO-K1 Ca antag 26.4
Cc1ccc2nc3c(cc(C(=O)NC4CCCC4)c(=N)n3CCCn3ccnc3)c(=O)n2c1	OX1R antag-1 83.8 (no result: CHO-K1 Ca antag, CHO-K1 Ca ag, M1 PAM parental)
CC(C)NC(=O)c1ccc(COc2ccc(C(C)(C)C)cc2)o1	CHO parental Ca 66
CCOC(=O)c1nnc(-c2cccs2)nc1NC(C)C	CHO-K1 Ca antag 25.4
CC(=O)c1ccc(NC(=O)Nc2ccc([N+](=O)[O-])cc2)cc1	CHO parental Ca 35
CNC(=O)c1c(NC(=O)c2cccc(C)c2)sc2c1CCC2	OX1R antag-1 44.2
CCN1C(=O)[C@H]2[C@@H](c3ccc(C)cc3)N3C(=O)N(c4ccc(C)cc4)C(=O)[C@@]3(Cc3ccc(Cl)cc3)[C@H]2C1=O	none
CC(C)Cn1c(N)c(C(=O)COC(=O)c2cccc(F)c2)c(=O)n(C)c1=O	none (no result: OX1R antag-1, CHO parental Ca, OX1R antag-2)
Cc1ccccc1NC(=O)NC(C)(C)CC(C)(C)C	CHO-K1 Ca ag 19
O=c1c2ccccc2ncn1-c1ccc([N+](=O)[O-])cc1Cl	CHO-K1 Ca antag 24.0
S=c1nc(-c2cccc(Cl)c2)[nH][nH]1	none
COc1ccc(S(=O)(=O)N2CCC(C(=O)NCCc3ccccc3)CC2)cc1	none
S=c1nc(-c2cc(Cl)ccc2Cl)[nH][nH]1	CHO-K1 Ca antag 26
Cc1cc(=O)[nH]c(SCC(=O)C23CC4CC(CC(C4)C2)C3)c1C#N	OX1R antag-1 39.5
Cc1ccc(C)c(CN2CCC(CNC(=O)Nc3ccc(C)c(C)c3)CC2)c1	none
O=[N+]([O-])c1cc(Cl)cc(/C=N/NC(=S)Nc2ccc(S(=O)(=O)N3CCOCC3)cc2)c1O	OX1R antag-1 75
O=C(NN=Cc1ccccc1OC(F)F)c1ccc(NS(=O)(=O)c2cccs2)cc1	none
COc1ccc(CCNC(=O)c2cc3c(=O)n4ccccc4nc3n(CCCN3CCOCC3)c2=N)cc1	OX1R antag-1 51.1
CCn1c(SCC(=O)c2ccc3ccccc3c2)nnc1-c1ccco1	OX1R antag-1 74
COCCN(CC(=O)Nc1ccccc1C(F)(F)F)C(=O)c1ccc(-n2cccn2)cc1	none
Cc1ccc(S(=O)(=O)N(C(=O)c2ccco2)c2cc3sc(=O)oc3c3ccccc23)cc1	CHO parental Ca 76, OX1R antag-2 62
COc1cc(NC(=O)COc2cc3oc(=O)cc(C)c3cc2Cl)cc(OC)c1OC	none
O=C(CSc1nnc2ccc(-c3ccc(F)cc3)nn12)N1CCCC1	none
COc1ccc(CN2C(=O)CS/C2=N/N=C/c2cccs2)cc1	CHO-K1 Ca antag 25
O=C(c1ccc([N+](=O)[O-])cc1)N1CCN(C(=O)c2cccs2)CC1	OX1R antag-1 50
O=C(NCCN1CCN(c2ccc([N+](=O)[O-])cc2)CC1)NCc1ccccc1	OX1R antag-1 34
CNS(=O)(=O)c1ccc2c3c(cccc13)C(=O)N2	none (no result: OX1R antag-1, CHO parental Ca, OX1R antag-2)
CC(C)=CCc1cc(-c2oc3cc(O)cc(O)c3c(=O)c2O)ccc1O	none
Cc1ccc(CN2C(=O)C(C)Oc3ccc(C)cc32)cc1 (centres undefined)	none (no result: OX1R antag-1, CHO parental Ca, OX1R antag-2)
Cc1cc(C)n(-c2nc3c(c(=O)[nH]c(=O)n3C)n2Cc2ccccc2)n1	CHO-K1 Ca antag 25
CCN(C(=O)CSc1nnc(-c2ccccc2)o1)c1c(N)n(Cc2ccccc2)c(=O)[nH]c1=O	OX1R antag-1 70.1
O=C(O)c1cc([N+](=O)[O-])ccc1-c1ccc([N+](=O)[O-])cc1C(=O)O	none (no result: OX1R antag-1, CHO parental Ca, OX1R antag-2)
COc1ccc(-c2c(NC(=O)c3ccco3)oc3ccccc3c2=O)cc1OC	none
O=C(O)CCn1c2ccccc2c2nc3ccccc3nc21	OX1R antag-1 49
OCCN1CCN(c2cc(-c3ccc4ccccc4c3)nc3ccnn23)CC1	none (no result: OX1R antag-1, CHO parental Ca, OX1R antag-2)
Cc1cc(C)n2nc(C(=O)OCC(=O)NCc3ccc(F)cc3)nc2n1	none
CCCOc1ccc(CSc2nc3ccccc3[nH]2)cc1	CHO parental Ca 48
O=C(CCN1C(=O)c2cccc([N+](=O)[O-])c2C1=O)Nc1nccs1	none
CCC(=O)NC(Nc1sc2c(c1C(=O)OC)CCCC2)(C(F)(F)F)C(F)(F)F	CHO parental Ca 45.6
COc1cc(-c2cc(=O)c3ccc(O)cc3o2)cc(OC)c1OC	none (no result: OX1R antag-1, CHO parental Ca, OX1R antag-2)
COc1c(C)cc(S(=O)(=O)NCc2ccco2)c(C)c1C	none
Cc1noc(C)c1COc1ccc(C(=O)OC(C)C(=O)Nc2ccc(S(=O)(=O)N3CCOCC3)cc2)cc1 (centres undefined)	CHO-K1 Ca ag 17
C=CCOCCN(C)C1=NS(=O)(=O)c2cc([N+](=O)[O-])ccc21	OX1R antag-1 72.0
Cc1cc(NC(=O)c2ccc([N+](=O)[O-])cc2)n(CCC#N)n1	OX1R antag-1 46.5
Cc1cccn2c(=O)c3cc(C(=O)NCCN4CCOCC4)c(=N)n(CCCN4CCOCC4)c3nc12	OX1R antag-1 52.1
O=C(O)/C=C/C(=O)N(CC1CCCO1)C1CC(=O)N(c2c(Cl)cccc2Cl)C1=O (centres undefined)	CHO-K1 Ca ag 17
C[C@H](CO)N1C[C@H](C)[C@@H](CN(C)S(=O)(=O)c2ccccc2F)Oc2ncc(Br)cc2C1=O	none (no result: OX1R antag-1, CHO parental Ca, OX1R antag-2)
C(=N\Nc1ccccc1)/c1nc2ccccc2s1	none
Cc1ccc([C@@H]2CC(=O)[C@@H]3CN(S(=O)(=O)c4ccc(C)cc4)[C@H](c4ccccc4F)C[C@@H]3N2S(=O)(=O)c2ccc(C)cc2)cc1	none (no result: OX1R antag-1, CHO parental Ca, OX1R antag-2)
C[C@H]1CN([C@@H](C)CO)C(=O)c2cc(Br)cnc2O[C@@H]1CN(C)S(C)(=O)=O	none (no result: OX1R antag-1, CHO parental Ca, OX1R antag-2)
COc1cc(C2NC(=O)NC(C)=C2C(=O)OC2CCCCC2)cc(Cl)c1O (centres undefined)	none
CCc1ccc(C(=O)Cn2cnc3cc([N+](=O)[O-])ccc3c2=O)cc1	none
O=C(CSc1ccc([N+](=O)[O-])cn1)Nc1cc(C(F)(F)F)ccc1N1CCOCC1	none

Source: PubChem BioAssay (The Scripps Research Institute Molecular Screening Center)
